What all share (assay type): functional
Test [1] relates to Candida albicans. Briefly: Tested for minimum inhibitory concentration against Candida albicans 124 at pH of 4.5. An outline of the steps:
(§1)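 Broth microdilution in malt extract broth, initial pH 4.5 or 6.5, with 1×10^3 CFU per 0.2 mL well of thawed stored cultures. Compound stocks were made in 5% DMSO/0.2% Tween 80 and diluted to final 0.05–100 μg/mL. Plates were incubated 48 h at 30 °C and read macroscopically. MIC was the lowest concentration with no detectable growth. Vehicle-only wells served as controls.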

For test [2], the system named is Meyerozyma guilliermondii. In words: Tested for minimum inhibitory concentration against Candida guilliermondii 80 at pH of 4.5. An outline of the steps:
as §1

Test [3] relates to Meyerozyma guilliermondii. In words: Tested for minimum inhibitory concentration against Candida guilliermondii 80 at pH of 6.5. An outline of the steps: as §1
The test system of test [4] is Pichia kudriavzevii. Briefly: Tested for minimum inhibitory concentration against Candida krusei 132 at pH of 4.5. An outline of the steps:
as §1

Test [5] concerns Pichia kudriavzevii. In words: Tested for minimum inhibitory concentration against Candida krusei 132 at pH of 6.5. An outline of the steps:
as §1

For test [6], the system named is Candida tropicalis. In words: Tested for minimum inhibitory concentration against Candida tropicalis 43 at pH of 4.5. An outline of the steps:
as §1

The subject of test [7] is Candida tropicalis. Briefly: Tested for minimum inhibitory concentration against Candida tropicalis 43 at pH of 6.5. A digest of the protocol:
as §1

Test [8] has as its system Candida albicans. Briefly: Tested for minimum inhibitory concentration against Candida albicans 124 at pH of 6.5. An outline of the steps:
as §1

Test [9] deals with Candida albicans. In words: Tested for minimum inhibitory concentration against Candida albicans 124 (Candida albicans) at pH of 4.5. An outline of the steps: as §1
The subject of test [10] is Meyerozyma guilliermondii. Briefly: Tested for minimum inhibitory concentration against Candida guilliermondii 80 (C.g) at pH of 6.5. A digest of the protocol:
as §1

Test [11] relates to Meyerozyma guilliermondii. In words: Tested for minimum inhibitory concentration against Candida guilliermondii 80 (C.g) at pH of 4.5. A digest of the protocol: as §1
In test [12] the test system is Candida albicans. Briefly: tested for minimum inhibitory concentration against Candida albicans 124 (Candida albicans) at pH of 6.5. A digest of the protocol:
as §1

For test [13], the system named is Pichia kudriavzevii. In words: Tested for minimum inhibitory concentration against Candida krusei 132 (C.k) at pH of 4.5. A digest of the protocol:
as §1

The subject of test [14] is Pichia kudriavzevii. Briefly: Tested for minimum inhibitory concentration against Candida krusei 132 (C.k) at pH of 6.5. An outline of the steps:
as §1

Test [15] relates to Candida tropicalis. In words: Tested for minimum inhibitory concentration against Candida tropicalis 43 (C.t) at pH of 4.5. An outline of the steps: as §1
Test [16] concerns Candida tropicalis. Briefly: Tested for minimum inhibitory concentration against Candida tropicalis 43 (C.t) at pH of 6.5. An outline of the steps: as §1
Test [17] has as its system Candida albicans. In words: Tested for minimum subinhibitory concentration against Candida albicans 4 (Candida albicans) at pH 6.5. An outline of the steps:
(§2)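 Malt extract broth microdilution, initial pH 6.5, inoculum 1×10^3 CFU per 0.2 mL well. Compound diluted from 0.08% stock (5% DMSO/0.2% Tween 80) to final 0.05–100 μg/mL. Macroscopic reading after 48 h, 30 °C. MSIC = lowest concentration giving visible growth inhibition in at least two of three triplicates. Vehicle-only negative controls.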

The test system of test [18] is Candida albicans. In words: Tested for minimum subinhibitory concentration against Candida albicans 88 (Candida albicans) at pH 6.5. A digest of the protocol: as §2
The subject of test [19] is Candida albicans. In words: Tested for minimum subinhibitory concentration against Candida albicans 9 (Candida albicans) at pH 6.5. An outline of the steps: as §2
In test [20] the test system is Candida albicans. Briefly: Tested for minimum subinhibitory concentration against Candida albicans 90 (Candida albicans) at pH 6.5. An outline of the steps:
as §2

Test [21] relates to Candida albicans. In words: Tested for minimum subinhibitory concentration against Candida albicans 26 (Candida albicans) at pH 6.5. An outline of the steps:
as §2

The test system of test [22] is Candida albicans. In words: Tested for minimum subinhibitory concentration against Candida albicans 3 (Candida albicans) at pH 6.5. A digest of the protocol:
as §2

The subject of test [23] is Candida albicans. Briefly: Tested for minimum inhibitory concentration against Candida albicans 124 (Candida albicans) at pH 6.5. An outline of the steps:
(§3)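 Broth microdilution in malt extract broth, initial pH 6.5, 1×10^3 CFU per 0.2 mL well, from liquid-nitrogen-stored Sabouraud cultures. Compound from 0.08% stock in 5% DMSO/0.2% Tween 80, final 0.05–100 μg/mL. Visual reading after 48 h at 30 °C. MIC = lowest concentration with no detectable growth. Vehicle-only negative controls.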

For test [24], the system named is Candida albicans. Briefly: Tested for minimum inhibitory concentration against Candida albicans 26 (Candida albicans) at pH 6.5. An outline of the steps:
as §3

The subject of test [25] is Candida albicans. In words: Tested for minimum inhibitory concentration against Candida albicans 3 (Candida albicans) at pH 6.5. An outline of the steps:
as §3

Test [26] has as its system Candida albicans. In words: Tested for minimum inhibitory concentration against Candida albicans 88 (Candida albicans) at pH 6.5. An outline of the steps:
as §3

The subject of test [27] is Candida albicans. Briefly: Tested for minimum inhibitory concentration against Candida albicans 9 (Candida albicans) at pH 6.5. A digest of the protocol: as §3
For test [28], the system named is Candida albicans. Briefly: Tested for minimum inhibitory concentration against Candida albicans 90 (Candida albicans) at pH 6.5. An outline of the steps: as §3
The test system of test [29] is Meyerozyma guilliermondii. Briefly: Tested for minimum subinhibitory concentration against Candida guilliermondii 80 (C.g) at pH 6.5. An outline of the steps:
as §2

Test [30] deals with Candida albicans. In words: Tested for minimum subinhibitory concentration against Candida albicans 124 (Candida albicans) at pH 6.5. A digest of the protocol: as §2
Test [31] concerns Pichia kudriavzevii. In words: Tested for minimum inhibitory concentration against Candida krusei 132 (C.k) at pH 6.5. An outline of the steps:
as §3

The subject of test [32] is Pichia kudriavzevii. Briefly: Tested for minimum subinhibitory concentration against Candida krusei 132 (C.k) at pH 6.5. An outline of the steps: as §2
Test [33] relates to Candida tropicalis. Briefly: Tested for minimum inhibitory concentration against Candida tropicalis 43 (C.t) at pH 6.5. A digest of the protocol: as §3
Test [34] deals with Candida tropicalis. Briefly: Tested for minimum subinhibitory concentration against Candida tropicalis 43 (C.t) at pH 6.5. A digest of the protocol:
as §2

The species named for test [35] is Mus musculus. Briefly: Tested for efficacy of compound in experimental vaginal candidosis (mouse) after oral treatment at dosage of 4 x150 mg kg e-1. An outline of the steps:
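Vaginal candidiasis in hormonally conditioned female NMRI mice (18–20 g), 10 per group, inoculated intravaginally with 50 μL Sabouraud's glucose broth containing 3.5×10^4 CFU C. albicans no. 124. Dosed four times per gavage, 2 h before and 2, 18 and 24 h after infection. Vaginal swabs plated on Sabouraud's glucose agar with streptomycin (0.1 mg/mL), 48 h at 37 °C. Cure = failed reisolation.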

The species named for test [36] is Mus musculus. In words: Tested for efficacy of compound in experimental systemic candidosis (mouse) after oral treatment at dosage of 8 *100 mg kg e-1. A digest of the protocol:
(§4)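 Systemic candidiasis: female NMRI mice (18–20 g), 10 per group, infected by intravenous injection of 10⁶ CFU C. albicans no. 124 via lateral tail vein. Oral dosing twice daily on 4 consecutive days, starting 2 h before inoculation. Efficacy taken as survival rate up to day 9 after infection.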

Test [37] is filed under the species Mus musculus. Briefly: Tested for efficacy of compound in experimental systemic candidosis (mouse) after oral treatment at dosage of 8 *200 mg kg e-1. An outline of the steps:
as §4

The species entered for test [38] is Rattus norvegicus. In words: Tested for efficacy of compound in experimental vaginal candidosis (rat) after oral treatment at dosage of 2x 150 mg kg e-1. An outline of the steps: (§5)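 Hormonally conditioned female Wistar rats (~150 g), 10 per group, given intravaginal C. albicans no. 124, 3.5×10^4 CFU in 50 μL Sabouraud's glucose broth. Oral dosing twice, 2 h before and 18 h after infection. Vaginal swabs plated on Sabouraud's glucose agar with streptomycin (0.1 mg/mL), 48 h at 37 °C. Cured when C. albicans not reisolated.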

For test [39], the species on record is Rattus norvegicus. In words: Tested for efficacy of compound in experimental vaginal candidosis (rat) after oral treatment at dosage of 2x 300 mg kg e-1. A digest of the protocol: as §5
Test [40] is filed under the species Rattus norvegicus. Briefly: Tested for efficacy of compound in experimental vaginal candidosis (rat) after tropical treatment at dosage of 9x 0.1% drug concentration. A digest of the protocol:
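Female Wistar rats (~150 g, hormonally conditioned, 10 per group) infected intravaginally with 3.5×10^4 CFU C. albicans no. 124 in 50 μL broth. Intravaginal gel, 0.2 mL, from 2 h post-inoculation, twice daily for 4 days (nine applications). Swabs plated one day after last treatment on Sabouraud's glucose agar with streptomycin, 48 h at 37 °C. Cure = no reisolation.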

The test system of test [41] is Meyerozyma guilliermondii. In words: Tested for minimum inhibitory concentration against Candida guilliermondii 80 (C.g) at pH 6.5. A digest of the protocol:
as §3

Test [42] deals with Candida albicans. Briefly: Tested for minimum inhibitory concentration against Candida albicans 4 (Candida albicans) at pH 6.5. A digest of the protocol: as §3

The structures appear in SMILES notation. In brackets after ≈: the same amount, converted by molar mass.

Consider `CC[C@@H](C)[C@H]1C(=O)NCC(=O)N(C)[C@@H](C(C)C)C(=O)N[C@@H](Cc2ccc(OC/C=C(\C)CCC=C(C)C)cc2)C(=O)O[C@H](C)C(=O)N2CCCC[C@H]2C(=O)N(C)[C@@H](C(C)C)C(=O)N[C@@H](C(C)C)C(=O)N(C)[C@@H](CC(=O)O)C(=O)N(C)[C@@H]([C@@H](C)CC)C(=O)N1C`, for which the minimum inhibitory concentration (MIC) in test [1], in test [2], in [3], in test [4], in test [5] and in [6] was over 100 mg/L each time. Besides, the minimum inhibitory concentration (MIC) in test [7] and in test [8] was over 100 mg/L in each case.

Consider `C=CCOC(=O)C[C@H]1C(=O)N(C)[C@@H]([C@@H](C)CC)C(=O)N(C)[C@@H]([C@H](C)CC)C(=O)NCC(=O)N(C)[C@@H](C(C)C)C(=O)N[C@@H](Cc2ccc(OCC=C)cc2)C(=O)O[C@H](C)C(=O)N2CCCC[C@H]2C(=O)N(C)[C@@H](C(C)C)C(=O)N[C@@H](C(C)C)C(=O)N1C`, for which the minimal inhibitory concentration (MIC) in test [9], in test [10], in [11], in [12], in test [13] and in test [14] was over 100 mg/L in each case. Moreover, the minimum inhibitory concentration (MIC) in test [15] and in [16] was over 100 mg/L each time.

With `CC(=O)N1CCN(c2ccc(OC[C@H]3CO[C@](Cn4ccnc4)(c4ccc(Cl)cc4Cl)O3)cc2)CC1` [KETOCONAZOLE], the MSIC is under 0.05 µg/mL in test [17]; under 0.05 µg/mL in [18]; under 0.05 µg/mL in test [19]; 0.39 µg/mL in test [20]; under 0.05 µg/mL in test [21]; 0.19 µg/mL in [22]. Moreover, the MSIC in test [29] turned out to be 0.19 µg/mL; in test [30] it was 0.19 µg/mL; in test [32], 0.78 µg/mL; in test [34], 6.25 µg/mL. For the same molecule, the MIC (in general, the lowest concentration that inhibits growth of the organism) in test [23] is over 100 mg/L; in test [24] it was over 100 mg/L; in [25] it was 100 mg/L (≈ 188 µM); in [26] it was over 100 mg/L; in test [27], 100 mg/L (≈ 188 µM); in [28], over 100 mg/L. Besides, the minimum inhibitory concentration (MIC) in [31], in test [33], in test [41] and in test [42] was over 100 mg/L throughout. The Efficacy in test [35] was determined as 100%; in [36], 100%; in [37], 100%; in [38], 100%; in test [39], 100%; in test [40] it was 73%.
